Columns and labels:
[1] = test system: Rat; test: concentration in plasma after dosing; conditions: dosed: 2,4-Dichlorophenoxyacetic acid, 2.0 mg/kg, iv, Male, Sprague-Dawley
[2] = test system: Mouse; test: concentration in plasma after dosing; conditions: dosed: 2,4-Dichlorophenoxyacetic acid, 1.0 mg/kg, oral, Male, B6C3F1
[3] = test system: Hamster; test: concentration in plasma after dosing; conditions: dosed: 2,4-Dichlorophenoxyacetic acid, 40 mg/kg, oral, Male, Syrian Golden
Method in brief: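 Concentration-versus-time or amount-versus-time points were compiled from published in vivo toxicokinetic studies and from two structured collections. The studies were found by PubMed searching, classifier screening and manual review. Points were mostly digitised from plot screenshots with WebPlotDigitizer, otherwise copied from tables, and kept in the reported units. Dose, route, subject details and medium were curated by hand from each paper, and sampling and analytical methods follow each source and were often unreported.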

[4] = test system: Mouse; test: concentration in plasma after dosing; conditions: 0.25 h; dosed: 2-Hydroxy-4-methoxybenzophenone; 50 mg/kg; iv; Female; B6C3F1
[5] = test system: Rat; test: concentration in plasma after dosing; conditions: dosed: 2-Hydroxy-4-methoxybenzophenone, 500 mg/kg, oral, Male, F344
[6] = test system: Mouse; test: concentration in plasma after dosing; conditions: 3 h; dosed: 2-Hydroxy-4-methoxybenzophenone; 50 mg/kg; iv; Female; B6C3F1
[7] = test system: Rat; test: concentration in plasma after dosing; conditions: dosed: 2-Hydroxy-4-methoxybenzophenone, 500 mg/kg, oral, Male, F344; remark: listed apart in the source
[8] = test system: Mouse; test: concentration in plasma after dosing; conditions: 2.5 min; dosed: 2-Hydroxy-4-methoxybenzophenone; 250 mg/kg; oral; Male; B6C3F1
[9] = test system: Rat; test: concentration in plasma after dosing; conditions: dosed: Methyleugenol, 37 mg/kg, oral, Female, F344/N
[10] = test system: Rat; test: concentration in plasma after dosing; conditions: 20 min; dosed: Methyleugenol; 37 mg/kg; oral; Female; F344/N
[11] = test system: Rat; test: concentration in plasma after dosing; conditions: dosed: Methyleugenol, 37 mg/kg, oral, Male, F344/N
[12] = test system: Rat; test: concentration in plasma after dosing; conditions: dosed: Methyleugenol, 37 mg/kg, oral, Male, F344/N; remark: listed apart in the source
[13] = test system: Rat; test: concentration in liver after dosing; conditions: 3 h; dosed: Perfluorohexane-1-sulphonic acid – potassium salt; 16 mg/kg; oral; Female; F344
[14] = test system: Rat; test: concentration in brain after dosing; conditions: 24 h; dosed: Perfluorohexane-1-sulphonic acid – potassium salt; 16 mg/kg; oral; Female; Harlan Sprague Dawley
[15] = test system: Rat; test: concentration in kidney after dosing; conditions: dosed: Perfluorohexane-1-sulphonic acid – potassium salt, 16 mg/kg, oral
[16] = test system: Rat; test: concentration in brain after dosing; conditions: 48 h; dosed: Perfluorohexane-1-sulphonic acid – potassium salt; 16 mg/kg; oral; Female; Harlan Sprague Dawley
[17] = test system: Rat; test: concentration in kidney after dosing; conditions: 12 h; dosed: Perfluorohexane-1-sulphonic acid – potassium salt; 16 mg/kg; oral; Female; Harlan Sprague Dawley
[18] = test system: Rat; test: concentration in kidney after dosing; conditions: 3 h; dosed: Perfluorohexane-1-sulphonic acid – potassium salt; 16 mg/kg; oral; Female; F344
[19] = test system: Rat; test: concentration in liver after dosing; conditions: 12 h; dosed: Perfluorohexane-1-sulphonic acid – potassium salt; 16 mg/kg; oral; Female; Harlan Sprague Dawley
[20] = test system: Rat; test: concentration in plasma after dosing; conditions: 0.25 h; dosed: Primidone; 80 mg/kg; oral; Female; F344
[21] = test system: Rat; test: concentration in plasma after dosing; conditions: 1.5 h; dosed: Primidone; 30 mg/kg; oral; Male; F344
[22] = test system: Rat; test: concentration in plasma after dosing; conditions: 12 h; dosed: Primidone; 30 mg/kg; oral; Female; F344
[23] = test system: Rat; test: concentration in plasma after dosing; conditions: 9 h; dosed: Primidone; 130 mg/kg; oral; Male; F344
[24] = test system: Rat; test: concentration in plasma after dosing; conditions: 0.5 h; dosed: alpha-Thujone; 25 mg/kg; oral; Male; Harlan Sprague Dawley
[25] = test system: Rat; test: concentration in plasma after dosing; conditions: 6 h; dosed: alpha-Thujone; 25 mg/kg; oral; Male; Harlan Sprague Dawley
[26] = test system: Rat; test: concentration in plasma after dosing; conditions: 5 min; dosed: alpha-Thujone; 50 mg/kg; oral; Female; Harlan Sprague Dawley
[27] = test system: Rat; test: concentration in brain after dosing; conditions: 3 h; dosed: alpha-Thujone; 25 mg/kg; oral; Male; Harlan Sprague Dawley
[28] = test system: Rat; test: concentration in brain after dosing; conditions: 5 min; dosed: alpha-Thujone; 25 mg/kg; oral; Male; Harlan Sprague Dawley
[29] = test system: Rat; test: concentration in plasma after dosing; conditions: 0.5 h; dosed: alpha-Thujone; 25 mg/kg; oral; Male; Harlan Sprague Dawley; remark: listed apart in the source
[30] = test system: Rat; test: concentration in plasma after dosing; conditions: 12 h; dosed: alpha-Thujone; 50 mg/kg; oral; Female; Harlan Sprague Dawley
[31] = test system: Rat; test: concentration in brain after dosing; conditions: 5 min; dosed: alpha-Thujone; 50 mg/kg; oral; Female; Harlan Sprague Dawley

O=C(O)COc1ccc(Cl)cc1Cl [2,4-Dichlorophenoxyacetic acid]
concentration in plasma [ng/mL]
Conditions	[1]	[2]	[3]
0.25 h	14100	3930	57000
0.5 h	9550	3060	88000
0.75 h	5750	–	–
1 h	–	–	40700
1.5 h	–	–	16600
2 h	2070	1790	12000
2.5 min	28500	–	–
3 h	419	990	–
3.5 h	410	–	–
4 h	–	–	3730
5 min	–	3890	26600
6 h	–	324	1400
8 h	–	161	–
10 h	–	–	34300
10 min	10400	4270	–

O=C(c1ccccc1)c1ccc(O)cc1O [2,4-Dihydroxybenzophenone]
Conditions	concentration in plasma [ng/mL]
[4]	903
[6]	57.7
[8]	92.3

concentration in plasma [ng/mL]
Conditions	0.5 h	10 h	10 min	12 h
[5]	–	107	78.6	–
[7]	236	–	–	151

C=CCc1ccc(OC)c(OC)c1 [Methyleugenol]
Conditions	concentration in plasma [ng/mL]
[9], 5 h	16.9
[9], 5 min	211
[11], 1.5 h	148
[11], 8 h	8.19
[12], 1 h	59.2
[12], 5 h	18.6

Conditions	concentration in plasma [ng/mL]
[10]	374

O=S(=O)([O-])C(F)(F)C(F)(F)C(F)(F)C(F)(F)C(F)(F)C(F)(F)F.[K+] [Perfluorohexane-1-sulphonic acid – potassium salt]
Conditions	concentration in brain [ng/g]	concentration in kidney [ng/g]	concentration in liver [ng/g]
[13]	–	–	57000
[14]	701	–	–
[16]	496	–	–
[17]	–	25000	–
[18]	–	18100	–
[19]	–	–	39800

concentration in kidney [ng/g], [15]
Conditions	3 h	6 h	12 h	24 h	48 h	96 h	192 h	528 h	1200 h
Female, F344	29100	37500	41400	38500	–	–	16300	12700	–
Female, Harlan Sprague Dawley	29000	39200	26200	17200	7840	5860	2010	–	–
Male, Harlan Sprague Dawley	–	–	–	–	–	–	–	–	5590

CCC1(c2ccccc2)C(=O)NCNC1=O [Primidone]
Conditions	concentration in plasma [ng/mL]
[20]	25300
[21]	14000
[22]	5500
[23]	10400

CC(C)[C@]12CC(=O)[C@H](C)[C@H]1C2 [alpha-Thujone]
Conditions	concentration in brain [ng/g]	concentration in plasma [ng/mL]
[24]	–	337
[25]	–	267
[26]	–	112
[27]	130	–
[28]	754	–
[29]	–	176
[30]	–	18.3
[31]	994	–
